Test results as given in ChEMBL document CHEMBL2021767, “Library-based discovery and characterization of daphnane diterpenes as potent and selective HIV inhibitors in Daphne gnidium” (J Nat Prod, 2012).
The source made the active and inactive calls. The calls are words filed in the database; no cut-off is given here.

Key:
[1] = tested on: Human immunodeficiency virus 1; test: Antiviral activity against multidrug-resistant HIV1 106-PR infected in HEK293T cells assessed as inhibition of viral replication after 4 days by beta-galactosidase reporter gene assay; type: functional, organism-based; conditions: Human immunodeficiency virus 1, 106-PR, HEK-293T, 96 h
Outline: (§1)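 HEK293T transfected with proviral DNA (wild-type NL4-3 CXCR4-tropic or NL-AD87 CCR5-tropic, or multiresistant 106-PR protease-inhibitor or 695-RT RT-inhibitor mutants), then co-cultured 4 days with HeLa-SxR5 reporter cells (CD4, CCR5, endogenous CXCR4, LTR-LacZ) plus test substance; DMEM/10% FBS, 37 °C, 7% CO2. β-galactosidase colorimetric read at 405 nm, normalized to plate controls; EC50 from fitted dose-response curves.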

[2] = tested on: Human immunodeficiency virus 1; test: Resistance factor, ratio of EC50 for multidrug-resistant HIV1 106-PR infected in HEK293T cells to wildtype HIV1 infected in HEK293T cells; type: functional, HEK-293T
Outline: (§2)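 Resistance factor = EC50 against mutant virus (106-PR or 695-RT) divided by EC50 against wild-type; EC50s from 4-day HEK293T-transfection/HeLa-SxR5 co-culture with β-galactosidase read-out (405 nm), normalized to plate controls, curve-fitted.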

[3] = tested on: Human immunodeficiency virus 1; test: Antiviral activity against CXCR4-tropic HIV1 NL4-3 infected in HEK293T cells assessed as inhibition of viral replication after 4 days by beta-galactosidase reporter gene assay; type: functional, organism-based; conditions: Human immunodeficiency virus 1, NL4-3, HEK-293T, 96 h; outline: as §1
[4] = tested on: Human immunodeficiency virus 1; test: Antiviral activity against CCR5-tropic HIV1 NL-AD87 infected in HEK293T cells assessed as inhibition of viral replication after 4 days by beta-galactosidase reporter gene assay; type: functional, organism-based; conditions: Human immunodeficiency virus 1, NL-AD87, HEK-293T, 96 h; outline: as §1
HEK-293T = test: Cytotoxicity against human HEK293T cells after 4 days by Alamar blue assay; type: cell-based; conditions: 96 h
Outline: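 Same culture set-up as the anti-HIV assay (HEK293T with HeLa-SxR5, DMEM/10% FBS, 37 °C, 7% CO2) but with no proviral DNA transfected; viability read with AlamarBlue after 4 days.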

[5] = tested on: Human immunodeficiency virus 1; test: Antiviral activity against multidrug-resistant HIV1 695-RT infected in HEK293T cells assessed as inhibition of viral replication after 4 days by beta-galactosidase reporter gene assay; type: functional, organism-based; conditions: Human immunodeficiency virus 1, 695-RT, HEK-293T, 96 h; outline: as §1
[6] = tested on: Human immunodeficiency virus 1; test: Resistance factor, ratio of EC50 for multidrug-resistant HIV1 695-RT infected in HEK293T cells to wildtype HIV1 infected in HEK293T cells; type: functional, HEK-293T; outline: as §2
PBMC [7] = test: Down-regulation of CXCR4 expression in PHA- and IL-2-stimulated human PBMC membranes at 20 nM after 48 hrs by flow cytometric analysis; type: functional, cell-based
Outline: (§3)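 Healthy-donor PBMCs at 1 × 10^6 cells/mL in RPMI/10% FBS, activated 48 h with PHA 2.5 μg/mL and IL-2 300 IU/mL, then treated 48 h with 20 nM compound or vehicle (0.25% DMSO, 100 IU/mL IL-2). Sampled at 0, 2, 5, 24, 48 h; stained 40 min at 4 °C with FITC anti-CXCR4 or anti-CCR5, or PE anti-CD69, plus isotype controls; flow cytometry, % cells expressing each receptor.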

PBMC [8] = test: Down-regulation of CCR5 expression in PHA- and IL-2-stimulated human PBMC membranes at 20 nM after 48 hrs by flow cytometric analysis; type: functional, cell-based; outline: as §3
PBMC [9] = test: Upregulation of CD69 expression in PHA- and IL-2-stimulated human PBMC membranes at 20 nM after 48 hrs by flow cytometric analysis; type: functional, cell-based; outline: as §3
[10] = tested on: Human immunodeficiency virus 1; test: Antiviral activity against wild type Human immunodeficiency virus 1 NL4-3 pseudotyped with VSV envelope infected in human HeLa-SxR5 cells assessed as inhibition of viral replication after 3 days by beta-galactosidase assay; type: functional, organism-based
Outline: (§4)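 Pseudoparticles made by cotransfecting HEK293T with env-defective NL4-3 provirus plus plasmid for full-length NL4-3 Env or VSV envelope; supernatants harvested 2 days post-transfection, cleared by low-speed spin, used to transduce HeLa-SxR5 with or without compound at increasing concentrations; β-galactosidase activity measured 3 days later; means ± standard deviation.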

[11] = tested on: Human immunodeficiency virus 1; test: Antiviral activity against wild type Human immunodeficiency virus 1 NL4-3 pseudotyped with HIV envelope infected in human HeLa-SxR5 cells assessed as inhibition of viral replication after 3 days by beta-galactosidase assay; type: functional, organism-based; outline: as §4
[12] = tested on: Human immunodeficiency virus 1; test: Antiviral activity against wild type Human immunodeficiency virus 1 NL4-3 pseudotyped with VSV envelope infected in human HeLa-SxR5 cells assessed as inhibition of viral replication at 65 nM after 3 days by beta-galactosidase assay; type: functional, organism-based; outline: as §4
[13] = tested on: Human immunodeficiency virus 1; test: Antiviral activity against wild type Human immunodeficiency virus 1 NL4-3 pseudotyped with HIV envelope infected in human HeLa-SxR5 cells assessed as inhibition of viral replication at 65 nM after 3 days by beta-galactosidase assay; type: functional, organism-based
Outline: (§5)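 HEK293T cells cotransfected with an envelope-defective NL4-3-derived provirus plus a plasmid expressing full-length NL4-3 HIV envelope. Supernatants were harvested 2 days post-transfection, spun at low speed to clear debris, and used to transduce HeLa-SxR5 reporter cells (CD4/CCR5, endogenous CXCR4, HIV-LTR-LacZ) with or without compound. β-galactosidase was read colorimetrically at 405 nm 3 days later and normalised to positive and negative control wells as percent inhibition.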

[14] = tested on: Human immunodeficiency virus 1; test: Antiviral activity against wild type Human immunodeficiency virus 1 NL4-3 pseudotyped with VSV envelope infected in human HeLa-SxR5 cells assessed as inhibition of viral replication at 300 nM after 3 days by beta-galactosidase assay; type: functional, organism-based; outline: as §4
[15] = tested on: Human immunodeficiency virus 1; test: Antiviral activity against wild type Human immunodeficiency virus 1 NL4-3 pseudotyped with HIV envelope infected in human HeLa-SxR5 cells assessed as inhibition of viral replication at 300 nM after 3 days by beta-galactosidase assay; type: functional, organism-based; outline: as §5

Row | Compound | EC50 [1] [nM] | Ratio EC50 [2] | EC50 [3] [nM] | EC50 [4] [nM] | Activity (HEK-293T) | EC50 [5] [nM] | Ratio EC50 [6] | also measured
1 | COC(=O)N[C@H](C(=O)N[C@@H](Cc1ccccc1)[C@@H](O)CN(Cc1ccc(-c2ccccn2)cc1)NC(=O)[C@@H](NC(=O)OC)C(C)(C)C)C(C)(C)C [ATAZANAVIR] | 324 | 7 |  |  |  |  |  | 
2 | C=C(C)[C@]12C[C@@H](C)[C@@]34O[C@](c5ccccc5)(O[C@@H]1[C@@H]3[C@@H]1O[C@]1(CO)[C@@H](O)[C@]1(O)C(=O)C(C)=C[C@H]14)O2 [DAPHNETOXIN] | 22 | 1 | 16.2 | 26.7 | Non-toxic | 21 | 1 | Activity (PBMC [7]): Active; Activity (PBMC [8]): Active; Activity (PBMC [9]): Active; inhibition [10]: Dose-dependent effect; inhibition [11]: Dose-dependent effect
3 | CC(C)CN(C[C@@H](O)[C@H](Cc1ccccc1)NC(=O)O[C@H]1CO[C@H]2OCC[C@H]21)S(=O)(=O)c1ccc(N)cc1 [DARUNAVIR] | 13700 | >300 |  |  |  |  |  | 
4 | O=C1Nc2ccc(Cl)cc2[C@@](C#CC2CC2)(C(F)(F)F)O1 [EFAVIRENZ] |  |  |  |  |  | 889 | 222 | inhibition [12]: Active; inhibition [13]: Active
5 | C=C(C)[C@]12C[C@@H](C)[C@@]34O[C@](/C=C/C=C/CCCCC)(O[C@@H]1[C@@H]3[C@@H]1O[C@]1(CO)[C@@H](O)[C@]1(O)C(=O)C(C)=C[C@H]14)O2 [EXCOECARIA TOXIN] |  |  | 1080 | 1570 | Non-toxic |  |  | 
6 | C=C(C)[C@@]12O[C@@]3(c4ccccc4)O[C@@H]1[C@@H]1[C@@H]4O[C@]4(CO)[C@@H](O)[C@]4(O)C(=O)C(C)=C[C@H]4[C@@]1(O3)[C@H](C)[C@H]2OC(=O)/C=C/c1ccccc1 [GNIDICIN] |  |  | 8.6 | 17.6 | Non-toxic |  |  | 
7 | C=C(C)C12OC3(c4ccccc4)OC1[C@@H]1[C@@H]4O[C@]4(CO)[C@@H](O)[C@]4(O)C(=O)C(C)=C[C@H]4C1(O3)[C@H](C)[C@H]2OC(=O)/C=C/C=C/C=C/CCC (stereo not given in full) [GNIDITRIN] |  |  | 74 | 133 | Non-toxic |  |  | 
8 | Nc1ccn([C@@H]2CS[C@H](CO)O2)c(=O)n1 [LAMIVUDINE] |  |  |  |  |  | > 20000 | >300 | 
9 | Cc1cccc(C)c1OCC(=O)N[C@@H](Cc1ccccc1)[C@@H](O)C[C@H](Cc1ccccc1)NC(=O)[C@H](C(C)C)N1CCCNC1=O [LOPINAVIR] | 160 | 10 |  |  |  |  |  | 
10 | CC(C)(C)NC(=O)[C@@H]1C[C@@H]2CCCC[C@@H]2CN1C[C@@H](O)[C@H](Cc1ccccc1)NC(=O)[C@H](CC(N)=O)NC(=O)c1ccc2ccccc2n1 [SAQUINAVIR] | 12 | 1 |  |  |  |  |  | 
11 | Cc1cn([C@H]2C[C@H](N=[N+]=[N-])[C@@H](CO)O2)c(=O)[nH]c1=O [ZIDOVUDINE] | 6 |  |  |  |  | 200 | 11 | 
12 | enfuvirtide |  |  |  |  |  |  |  | inhibition [14]: inactive; inhibition [15]: Active
